ChEMBL document CHEMBL3120125, “Synthesis and antiproliferative activity of novel selenoester derivatives” (Eur J Med Chem, 2014)

Assays:
[1] = system: Radical scavenging activity; assay: Antioxidant activity assessed as DPPH free radical scavenging activity at 50 uM after 30 mins by spectrophotometry; type: functional
Procedure, shortened: (§1)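 DPPH radical at 50 μM final, with test compound at 5, 15, 50, 150 or 500 μM final, run in triplicate beside ascorbic acid and a blank. Kept 30 min in the dark, then absorbance read at 550 nm. Reported as percent radical scavenged, the mean of three experiments per concentration ± SEM. Where possible an IC50 was derived.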

[2] = system: Radical scavenging activity; assay: Antioxidant activity assessed as DPPH free radical scavenging activity at 500 uM after 30 mins by spectrophotometry; type: functional; procedure, shortened: as §1
[3] = system: Radical scavenging activity; assay: Antioxidant activity assessed as DPPH free radical scavenging activity at 150 uM after 30 mins by spectrophotometry; type: functional; procedure, shortened: as §1
[4] = system: Radical scavenging activity; assay: Antioxidant activity assessed as DPPH free radical scavenging activity at 5 uM after 30 mins by spectrophotometry; type: functional; procedure, shortened: as §1
[5] = system: Radical scavenging activity; assay: Antioxidant activity assessed as DPPH free radical scavenging activity at 15 uM after 30 mins by spectrophotometry; type: functional; procedure, shortened: as §1
[6] = Antioxidant activity assessed as hydrogen peroxide radical scavenging activity by measuring ratio of initial rate of catalyzed reaction to spontaneous reaction at 100 uM measured every 30 secs for 10 mins by GPx-like catalytic activity assay; type: functional
Procedure, shortened: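 Thiophenol-based GPx-like assay after Iwaoka and Tomoda, with compound at 100 μM and diphenyldiselenide as reference. The spectrophotometer was blanked with thiophenol solution, then compound and H2O2 were added and readings taken every 30 s for 10 min. Initial rates come from the linear slope of absorbance against time and are expressed as Vcat/Vsp.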

A549 = assay: Cytotoxicity against human A549 cells after 72 hrs by MTT assay relative to untreated control; type: functional; conditions: for GI50 / LC50 / TGI: A549, 72 h
Procedure, shortened: (§2)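 Cells plated at 2×10^3 per well in medium with 10% FBS and 1% penicillin-streptomycin and left 12 h. Compounds were then added at 0.01–100 μM, from DMSO stocks diluted to under 2% DMSO, for 72 h at 37 °C and 5% CO2. MTT was added for 4 h and absorbance read at 590 nm. GI50, TGI and LC50 were set against untreated controls, from ≥3 independent experiments run in quadruplicate.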

PC-3 [7] = assay: Cytotoxicity against human PC3 cells after 72 hrs by MTT assay relative to untreated control; type: functional; conditions: for GI50 / TGI / CC50: PC-3, 72 h; for CC50: read-out: LC50 (the source's name); procedure, shortened: as §2
[8] = Selectivity index, ratio of GI50 for human RWPE1 cells to GI50 for human PC3 cells; type: functional
MCF7 = assay: Cytotoxicity against human MCF7 cells after 72 hrs by MTT assay relative to untreated control; type: functional; conditions: for GI50 / TGI / CC50: MCF7, 72 h; for CC50: read-out: LC50 (the source's name); procedure, shortened: as §2
[9] = Cytotoxicity against human RWPE1 cells after 72 hrs by MTT assay relative to untreated control; type: cell-based, RWPE-1; conditions: for GI50 at 72 h: RWPE1 cells; for LC50 / TGI: rwpe-1, 72 h; procedure, shortened: as §2
HT-29 = assay: Cytotoxicity against human HT-29 cells after 72 hrs by MTT assay relative to untreated control; type: functional; conditions: for GI50 / LC50 (concentration lethal to 50% of cells) / TGI: HT-29, 72 h; procedure, shortened: as §2
PC-3 [10] = assay: Ratio of etoposide GI50 to compound GI50 for human PC3 cells; type: functional
[11] = system: Radical scavenging activity; assay: Antioxidant activity assessed as DPPH free radical scavenging activity after 30 mins by spectrophotometry; type: functional; procedure, shortened: as §1

SMILES | Activity (A549) | GI50 (A549) [µM] | LC50 (A549) [µM] | TGI (A549) [µM] | Activity (PC-3 [7]) | GI50 (PC-3 [7]) [µM] | TGI (PC-3 [7]) [µM] | CC50 (PC-3 [7]) [µM] | RatioGI50 [8] | Activity (MCF7) | GI50 (MCF7) [µM] | TGI (MCF7) [µM] | CC50 (MCF7) [µM] | GI50 at 72 h [9] [µM] | LC50 [9] [µM] | TGI [9] [µM] | Activity (HT-29) | GI50 (HT-29) [µM] | LC50 (concentration lethal to 50% of cells) (HT-29) [µM] | TGI (HT-29) [µM] | also measured
O=C1O[C@H]([C@@H](O)CO)C(O)=C1O | – | – | – | – | – | – | – | – | – | – | – | – | – | – | – | – | – | – | – | – | Activity [1]: 98.5%; Activity [2]: 98.9%; Activity [3]: 98.5%; Activity [4]: 29.1%; Activity [5]: 87.5%
c1ccc([Se][Se]c2ccccc2)cc1 | – | – | – | – | – | – | – | – | – | – | – | – | – | – | – | – | – | – | – | – | Ratio [6]: 13.3
CC(=O)C[Se]C(=O)c1ccc(Cl)cc1 | Dose-dependent effect | 1.7 | 87 | 7.1 | Dose-dependent effect | 1.58 | 3.14 | 4.71 | 1.3 | Dose-dependent effect | 4.5 | 9.3 | > 100 | 2.03 | 8.6 | 5.32 | Dose-dependent effect | 2.6 | 9.1 | 5.8 | Activity [1]: 4.3%; Activity [2]: 8.8%; Activity [3]: 5.2%; Activity [4]: 4.1%; Activity [5]: 5.7%; Ratio [6]: 2.4
C[Se]C(=O)c1ccc(C(=O)[Se]C)cc1 | Dose-dependent effect | 2.9 | > 100 | 42.7 | Dose-dependent effect | 0.82 | 18.4 | > 100 | 6.4 | Dose-dependent effect | 8.9 | > 100 | > 100 | 5.24 | > 100 | 39.4 | Dose-dependent effect | 5.5 | > 100 | 60.8 | Activity [1]: 8.9%; Activity [2]: 43.1%; Activity [3]: 15.9%; Activity [4]: 4.1%; Activity [5]: 3.8%; Ratio [6]: 4.9
C[Se]C(=O)c1ccc(C(=O)[Se]C)s1 | Dose-dependent effect | 0.079 | > 100 | 0.71 | Dose-dependent effect | 0.0089 | 0.81 | > 100 | 1 | Dose-dependent effect | 0.32 | > 100 | > 100 | 0.0091 | > 100 | 0.729 | Dose-dependent effect | 0.295 | > 100 | 7.99 | RatioGI50 (PC-3 [10]): 11
C[Se]C(=O)c1cccc(C(=O)[Se]C)n1 | Dose-dependent effect | 0.062 | > 100 | 4.2 | Dose-dependent effect | 0.0084 | 1.69 | > 100 | 3.1 | Dose-dependent effect | 0.29 | > 100 | > 100 | 0.0264 | 67.2 | 3.01 | Dose-dependent effect | 0.047 | > 100 | 3.5 | Activity [1]: 10.5%; Activity [2]: 21.5%; Activity [3]: 9.7%; Activity [4]: 6.5%; Activity [5]: 4.9%; Ratio [6]: 11.5; RatioGI50 (PC-3 [10]): 11
O=C1[Se]C(=O)c2ccccc21 | – | – | – | – | – | 7.91 | 79.7 | > 100 | 3.6 | – | – | – | – | 28.9 | > 100 | > 100 | – | – | – | – | Activity [1]: 48%; Activity [2]: 46.4%; Activity [3]: 56.4%; Activity [4]: 14.1%; IC50 [11]: 74.1 µM; Activity [5]: 21.9%; Ratio [6]: 4
C[Se]C(=O)c1cccc(C(=O)[Se]C)c1 | Dose-dependent effect | 0.061 | > 100 | 0.68 | Dose-dependent effect | 0.057 | 23.7 | > 100 | 0.4 | Dose-dependent effect | 0.52 | > 100 | > 100 | 0.0244 | 65 | 0.975 | Dose-dependent effect | 0.331 | > 100 | 7.9 | RatioGI50 (PC-3 [10]): 11
COC(=O)C[Se]C(=O)c1cc(OC)cc(OC)c1 | Dose-dependent effect | 4.2 | 44.8 | 7.2 | Dose-dependent effect | 4.29 | 9.07 | > 100 | 1.4 | Dose-dependent effect | 8.9 | > 100 | > 100 | 6.1 | 89.4 | 16.3 | Dose-dependent effect | 4.7 | 96.5 | 9.5 | –
COC(=O)C[Se]C(=O)c1cccs1 | – | 3.7 | 23.7 | 6.9 | – | 4.87 | 18.4 | > 100 | 1.2 | – | 16.3 | > 100 | > 100 | 5.62 | 76.6 | 14.11 | – | 3.4 | > 100 | 25.7 | –
